In ChEMBL document CHEMBL5724801, “EUbOPEN Chemogenomics Library - Multiplex” (2024):
“And” between values parts separate entries of the source, which are not always exact repeats. Identical values can stand only once.

Tested on: HEK-293T
Assay: Multiplex assay against HEK293T
Format: toxicity, cell-based
Details: human, 12 h, 1 µM, compound concentration 1 uM
Method in brief: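 Compound was added to live cells that had been stained at seeding with Hoechst33342, BioTracker Green Microtubule Cytoskeleton Dye, MitoTracker Red and Annexin V Alexa Fluor 680, and imaging followed on a CQ1 microscope at 37°C and 5% CO2. CellPathfinder machine-learning gating divided cells into Hoechst high-intensity objects or normal cells, normal cells into healthy, pyknosed or fragmented nuclei, and pyknosed cells into mitotic or apoptotic. Tubulin, mitochondrial-mass and membrane-permeability phenotypes are per cents of healthy-nucleus cells.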

| SMILES | Population Apoptotic (%) | Population Fragmented Nuclei (%) | Population Healthy Nuclei (%) | Population Hoechst High Intensity Objects (%) | Population Membrane Permeable-Phenotype (%) | Population Mitochondria Different-Phenotype (%) | Population Mitotic Cells (%) | Population Normal (%) | Population Pyknosed Nuclei (%) | Population Tubulin-Different-Phenotype (%) |
| --- | --- | --- | --- | --- | --- | --- | --- | --- | --- | --- |
| CCNC1(C(N)=O)CCN(c2ncnc3c2nc(-c2ccccc2Cl)n3-c2ccc(Cl)cc2)CC1 [OTENABANT] | 51% and 58% | 8% | 80% and 76% | 10% and 6% | 0 | 48% and 66% | 48% and 41% | 89% and 93% | 10% and 15% | 52% and 44% |
| CC(C)COc1ccc(CNC(=O)N(Cc2ccc(F)cc2)C2CCN(C)CC2)cc1 [PIMAVANSERIN] | 39% and 54% | 5% and 7% | 82% and 74% | 6% and 11% | 0 | 50% and 68% | 60% and 46% | 93% and 88% | 11% and 18% | 49% and 35% |

Same assay, conditions: human, 12 h, 1 µM, compound concentration 1 uM

| SMILES | Total Cell Count |
| --- | --- |
| CCNC1(C(N)=O)CCN(c2ncnc3c2nc(-c2ccccc2Cl)n3-c2ccc(Cl)cc2)CC1 [OTENABANT] | 401 and 333 |
| CC(C)COc1ccc(CNC(=O)N(Cc2ccc(F)cc2)C2CCN(C)CC2)cc1 [PIMAVANSERIN] | 430 and 311 |

Same assay, conditions: human, 12 h, 10 µM, compound concentration 10 uM

| SMILES | Population Apoptotic (%) | Population Fragmented Nuclei (%) | Population Healthy Nuclei (%) | Population Hoechst High Intensity Objects (%) | Population Membrane Permeable-Phenotype (%) | Population Mitochondria Different-Phenotype (%) | Population Mitotic Cells (%) | Population Normal (%) | Population Pyknosed Nuclei (%) | Population Tubulin-Different-Phenotype (%) |
| --- | --- | --- | --- | --- | --- | --- | --- | --- | --- | --- |
| CCNC1(C(N)=O)CCN(c2ncnc3c2nc(-c2ccccc2Cl)n3-c2ccc(Cl)cc2)CC1 [OTENABANT] | 46% and 63% | 3% and 4% | 74% and 67% | 16% and 9% | 0 | 82% and 96% | 53% and 36% | 83% and 90% | 22% and 27% | 50% and 43% |
| CC(C)COc1ccc(CNC(=O)N(Cc2ccc(F)cc2)C2CCN(C)CC2)cc1 [PIMAVANSERIN] | 62% and 79% | 10% and 7% | 60% and 64% | 19% and 25% | 0 | 89% and 87% | 37% and 20% | 80% and 74% | 28% and 27% | 81% and 66% |

Same assay, conditions: human, 12 h, 10 µM, compound concentration 10 uM

| SMILES | Total Cell Count |
| --- | --- |
| CCNC1(C(N)=O)CCN(c2ncnc3c2nc(-c2ccccc2Cl)n3-c2ccc(Cl)cc2)CC1 [OTENABANT] | 381 and 251 |
| CC(C)COc1ccc(CNC(=O)N(Cc2ccc(F)cc2)C2CCN(C)CC2)cc1 [PIMAVANSERIN] | 285 and 237 |

Same assay, conditions: human, 24 h, 1 µM, compound concentration 1 uM

| SMILES | Population Apoptotic (%) | Population Fragmented Nuclei (%) | Population Healthy Nuclei (%) | Population Hoechst High Intensity Objects (%) | Population Membrane Permeable-Phenotype (%) | Population Mitochondria Different-Phenotype (%) | Population Mitotic Cells (%) | Population Normal (%) | Population Pyknosed Nuclei (%) | Population Tubulin-Different-Phenotype (%) |
| --- | --- | --- | --- | --- | --- | --- | --- | --- | --- | --- |
| CCNC1(C(N)=O)CCN(c2ncnc3c2nc(-c2ccccc2Cl)n3-c2ccc(Cl)cc2)CC1 [OTENABANT] | 49% and 40% | 8% and 12% | 80% and 75% | 5% | 0% | 43% and 47% | 50% and 59% | 94% | 11% | 44% and 41% |
| CC(C)COc1ccc(CNC(=O)N(Cc2ccc(F)cc2)C2CCN(C)CC2)cc1 [PIMAVANSERIN] | 33% and 48% | 9% and 4% | 77% and 82% | 6% and 8% | 2% and 0% | 42% and 55% | 66% and 51% | 93% and 91% | 13% and 12% | 40% and 30% |

Same assay, conditions: human, 24 h, 1 µM, compound concentration 1 uM

| SMILES | Total Cell Count |
| --- | --- |
| CCNC1(C(N)=O)CCN(c2ncnc3c2nc(-c2ccccc2Cl)n3-c2ccc(Cl)cc2)CC1 [OTENABANT] | 474 and 442 |
| CC(C)COc1ccc(CNC(=O)N(Cc2ccc(F)cc2)C2CCN(C)CC2)cc1 [PIMAVANSERIN] | 553 and 394 |

Same assay, conditions: human, 24 h, 10 µM, compound concentration 10 uM

| SMILES | Population Apoptotic (%) | Population Fragmented Nuclei (%) | Population Healthy Nuclei (%) | Population Hoechst High Intensity Objects (%) | Population Membrane Permeable-Phenotype (%) | Population Mitochondria Different-Phenotype (%) | Population Mitotic Cells (%) | Population Normal (%) | Population Pyknosed Nuclei (%) | Population Tubulin-Different-Phenotype (%) |
| --- | --- | --- | --- | --- | --- | --- | --- | --- | --- | --- |
| CCNC1(C(N)=O)CCN(c2ncnc3c2nc(-c2ccccc2Cl)n3-c2ccc(Cl)cc2)CC1 [OTENABANT] | 40% and 64% | 8% and 6% | 71% and 77% | 17% and 13% | 1% and 0% | 79% and 95% | 59% and 35% | 82% and 86% | 19% and 15% | 56% and 53% |
| CC(C)COc1ccc(CNC(=O)N(Cc2ccc(F)cc2)C2CCN(C)CC2)cc1 [PIMAVANSERIN] | 81% and 84% | 10% and 12% | 57% and 54% | 27% and 34% | 0% | 94% and 100% | 18% and 15% | 72% and 65% | 31% and 32% | 77% and 69% |

Same assay, conditions: human, 24 h, 10 µM, compound concentration 10 uM

| SMILES | Total Cell Count |
| --- | --- |
| CCNC1(C(N)=O)CCN(c2ncnc3c2nc(-c2ccccc2Cl)n3-c2ccc(Cl)cc2)CC1 [OTENABANT] | 452 and 283 |
| CC(C)COc1ccc(CNC(=O)N(Cc2ccc(F)cc2)C2CCN(C)CC2)cc1 [PIMAVANSERIN] | 285 and 215 |

Same assay, conditions: human, 48 h, 1 µM, compound concentration 1 uM

| SMILES | Population Apoptotic (%) | Population Fragmented Nuclei (%) | Population Healthy Nuclei (%) | Population Hoechst High Intensity Objects (%) | Population Membrane Permeable-Phenotype (%) | Population Mitochondria Different-Phenotype (%) | Population Mitotic Cells (%) | Population Normal (%) | Population Pyknosed Nuclei (%) | Population Tubulin-Different-Phenotype (%) |
| --- | --- | --- | --- | --- | --- | --- | --- | --- | --- | --- |
| CCNC1(C(N)=O)CCN(c2ncnc3c2nc(-c2ccccc2Cl)n3-c2ccc(Cl)cc2)CC1 [OTENABANT] | 34% and 32% | 12% and 8% | 78% and 82% | 4 | 1% and 0% | 29% and 30% | 65% and 68% | 95 | 9% and 8% | 30% |
| CC(C)COc1ccc(CNC(=O)N(Cc2ccc(F)cc2)C2CCN(C)CC2)cc1 [PIMAVANSERIN] | 27% and 48% | 13% and 9% | 77% and 84% | 5 | 1% and 0% | 31% and 33% | 72% and 51% | 94 | 8% and 6% | 33% and 21% |

Same assay, conditions: human, 48 h, 1 µM, compound concentration 1 uM

| SMILES | Total Cell Count |
| --- | --- |
| CCNC1(C(N)=O)CCN(c2ncnc3c2nc(-c2ccccc2Cl)n3-c2ccc(Cl)cc2)CC1 [OTENABANT] | 766 and 604 |
| CC(C)COc1ccc(CNC(=O)N(Cc2ccc(F)cc2)C2CCN(C)CC2)cc1 [PIMAVANSERIN] | 869 and 601 |

Same assay, conditions: human, 48 h, 10 µM, compound concentration 10 uM

| SMILES | Population Apoptotic (%) | Population Fragmented Nuclei (%) | Population Healthy Nuclei (%) | Population Hoechst High Intensity Objects (%) | Population Membrane Permeable-Phenotype (%) | Population Mitochondria Different-Phenotype (%) | Population Mitotic Cells (%) | Population Normal (%) | Population Pyknosed Nuclei (%) | Population Tubulin-Different-Phenotype (%) |
| --- | --- | --- | --- | --- | --- | --- | --- | --- | --- | --- |
| CCNC1(C(N)=O)CCN(c2ncnc3c2nc(-c2ccccc2Cl)n3-c2ccc(Cl)cc2)CC1 [OTENABANT] | 52% and 70% | 13% and 10% | 71% and 77% | 16% and 14% | 2% and 0% | 78% and 89% | 47% and 29% | 83% and 85% | 15% and 12% | 66% and 57% |
| CC(C)COc1ccc(CNC(=O)N(Cc2ccc(F)cc2)C2CCN(C)CC2)cc1 [PIMAVANSERIN] | 75% and 61% | 29% and 31% | 30% | 52% and 60% | 0% | 88% and 92% | 24% and 38% | 47% and 40% | 40% and 37% | 58% and 64% |

Same assay, conditions: human, 48 h, 10 µM, compound concentration 10 uM

| SMILES | Total Cell Count |
| --- | --- |
| CCNC1(C(N)=O)CCN(c2ncnc3c2nc(-c2ccccc2Cl)n3-c2ccc(Cl)cc2)CC1 [OTENABANT] | 560 and 325 |
| CC(C)COc1ccc(CNC(=O)N(Cc2ccc(F)cc2)C2CCN(C)CC2)cc1 [PIMAVANSERIN] | 235 and 205 |
